According to ChEMBL document CHEMBL1142436, “Design and synthesis of 4-substituted indolo[3,2-e][1,2,3]triazolo[1,5-a]pyrimidine derivatives with antitumor activity” (2008):

What was measured:
Type in all cases: functional
[1] = test system: 786-0; assay: Growth inhibition of human 786-0 cells after 48 hrs; details: 786-0, 48 h
Summary of the method: (§1)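 NCI ~60-line screen. Cells were grown in RPMI 1640 with 5% FBS and 2 mM L-glutamine and plated at 5000–40000 cells/well. After a 24 h preincubation, five drug concentrations from DMSO stocks were added for 48 h at 37 °C. Cells were TCA-fixed, stained with SRB and read at 515 nm. GI50 was taken from time-zero and control absorbances and reported as pGI50.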

[2] = test system: OVCAR-5; assay: Growth inhibition of human OVCAR5 cells after 48 hrs; details: OVCAR-5, 48 h; summary of the method: as §1
[3] = test system: UO-31; assay: Growth inhibition of human UO31 cells after 48 hrs; details: UO-31, 48 h
Summary of the method: (§2)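 NCI 60-line screen: cells in RPMI 1640 with 5% FBS and 2 mM L-glutamine, plated at 5000–40000 cells/well, grown 24 h (37 °C, 5% CO₂), then exposed to five 10-fold or ½-log dilutions (DMSO stock) for 48 h. Fixed with TCA (final 10% for adherent cells, 16% for suspension cells), then SRB stained with absorbance at 515 nm. GI50 from percentage growth relative to time-zero and control wells.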

[4] = test system: NCI-H226; assay: Growth inhibition of human NCI-H226 cells after 48 hrs; details: NCI-H226, 48 h; summary of the method: as §1
[5] = test system: UACC-62; assay: Growth inhibition of human UACC62 cells after 48 hrs; details: UACC-62, 48 h; summary of the method: as §2
[6] = test system: LOX IMVI; assay: Growth inhibition of human LOXIMVI cells after 48 hrs; summary of the method: as §1
[7] = test system: K562; assay: Growth inhibition of human K562 cells after 48 hrs; details: K562, 48 h; summary of the method: as §1
[8] = test system: MDA-MB-435; assay: Growth inhibition of human MDA-MB435 cells after 48 hrs; details: MDA-MB-435, 48 h; summary of the method: as §1
[9] = test system: MDA-MB-231; assay: Growth inhibition of human MDA-MB-231 cells after 48 hrs; details: MDA-MB-231, 48 h; summary of the method: as §1
[10] = test system: SR; assay: Growth inhibition of human SR cells after 48 hrs; summary of the method: as §2
[11] = test system: HL-60; assay: Growth inhibition of human HL60 cells after 48 hrs; details: HL-60, 48 h; summary of the method: as §1
[12] = test system: SK-MEL-2; assay: Growth inhibition of human SK-MEL2 cells after 48 hrs; details: SK-MEL-2, 48 h; summary of the method: as §1
[13] = test system: HCT-15; assay: Growth inhibition of human HCT15 cells after 48 hrs; details: HCT-15, 48 h; summary of the method: as §1
[14] = test system: A549; assay: Growth inhibition of human A549 cells after 48 hrs; details: A549, 48 h; summary of the method: as §1
[15] = test system: BT-549; assay: Growth inhibition of human BT549 cells after 48 hrs; details: BT-549, 48 h; summary of the method: as §1
[16] = test system: CAKI-1; assay: Growth inhibition of human CAKI1 cells after 48 hrs; details: CAKI-1, 48 h; summary of the method: as §1
[17] = test system: SN12C; assay: Growth inhibition of human SN12C cells after 48 hrs; summary of the method: as §2
[18] = test system: SF-295; assay: Growth inhibition of human SF295 cells after 48 hrs; details: SF-295, 48 h; summary of the method: as §1
[19] = test system: PC-3; assay: Growth inhibition of human PC3 cells after 48 hrs; details: PC-3, 48 h; summary of the method: as §1
[20] = test system: TK-10; assay: Growth inhibition of human TK10 cells after 48 hrs; details: TK-10, 48 h; summary of the method: as §2
[21] = test system: SK-OV-3; assay: Growth inhibition of human SKOV3 cells after 48 hrs; details: SK-OV-3, 48 h; summary of the method: as §2
[22] = test system: UACC-257; assay: Growth inhibition of human UACC257 cells after 48 hrs; details: UACC-257, 48 h; summary of the method: as §2
[23] = test system: NCI/ADR-RES; assay: Growth inhibition of human NCI/ADR-RES cells after 48 hrs; summary of the method: as §1
[24] = read-out: Log LC50 (the source's name) (converted)

Cn1c2ccccc2c2c(=O)n(CCCC(=O)NCC(=O)N(C(=O)NC3CCCCC3)C3CCCCC3)c3c(-c4ccccc4)nnn3c21
GI50 [1]: 18.6 µM
LC50 [1]: > 100 µM
TGI ([1]; read-out: pTGI (converted)): 44.7 µM
GI50 [2]: 15.5 µM
LC50 (concentration killing 50% of cells) [2]: 69.2 µM
TGI ([2]; read-out: pTGI (converted)): 32.4 µM
GI50 [3]: 31.6 µM
LC50 [3]: > 100 µM
TGI ([3]; read-out: pTGI (converted)): > 100 µM
GI50 [4]: 39.8 µM
CC50 [4, 24]: > 100 µM
TGI ([4]; read-out: pTGI): > 100 µM
GI50 [5]: 25.7 µM
LC50 [5]: > 100 µM
TGI ([5]; read-out: pTGI (converted)): > 100 µM
GI50 [6]: 13.2 µM
LC50 (lethal concentration, 50% cell kill) [6]: > 100 µM
TGI ([6]; read-out: pTGI (converted)): 97.7 µM
GI50 [7]: 22.9 µM
LC50 [7]: > 50.1 µM
TGI ([7]; read-out: pTGI (converted)): > 100 µM
GI50 [8]: 25.1 µM
LC50 [8]: > 100 µM
TGI ([8]; read-out: pTGI (converted)): > 100 µM
GI50 [9]: 12.3 µM
LC50 (concentration killing 50% of cells) [9]: > 100 µM
TGI ([9]; read-out: pTGI (converted)): 38 µM
GI50 [10]: 3.02 µM
LC50 [10]: 8.51 µM
TGI ([10]; read-out: pTGI (converted)): 5.13 µM
GI50 [11]: 2.88 µM
LC50 [11]: > 100 µM
TGI ([11]; read-out: pTGI (converted)): 8.32 µM
GI50 [12]: 33.1 µM
LC50 [12]: > 100 µM
TGI ([12]; read-out: pTGI (converted)): > 100 µM
GI50 [13]: 10.7 µM
LC50 [13]: > 100 µM
TGI ([13]; read-out: pTGI): > 100 µM
GI50 [14]: 38 µM
CC50 [14, 24]: > 50.1 µM
TGI ([14]; read-out: pTGI (converted)): > 50.1 µM
GI50 [15]: 26.9 µM
GI50 [16]: 32.4 µM
LC50 (concentration killing 50% of cells) [16]: > 100 µM
TGI ([16]; read-out: pTGI (converted)): 37.2 µM
GI50 [17]: 19.5 µM
LC50 [17]: > 100 µM
TGI ([17]; read-out: pTGI (converted)): 50.1 µM
GI50 [18]: > 100 µM
LC50 [18]: > 100 µM
TGI ([18]; read-out: pTGI (converted)): > 100 µM
GI50 [19]: 22.9 µM
LC50 [19]: > 100 µM
TGI ([19]; read-out: pTGI (converted)): > 100 µM
GI50 [20]: > 100 µM
LC50 [20]: > 100 µM
TGI ([20]; read-out: pTGI (converted)): > 100 µM
LC50 [21]: 33.9 µM
TGI ([21]; read-out: pTGI (converted)): 18.6 µM
GI50 [22]: 66.1 µM
LC50 [22]: > 100 µM
TGI ([22]; read-out: pTGI (converted)): > 100 µM
GI50 [23]: 15.5 µM
LC50 (concentration killing 50% of cells) [23]: 72.4 µM
TGI ([23]; read-out: pTGI (converted)): 33.9 µM
